PMC2858063 (Steroids, 2010)

What was measured:
hu-mPRα [1] = molecular target: T1, hu-mPRα (Homo sapiens, UniProt Q86WK9); experiment: hu-mPRα steroid binding assay; conditions: for RBA (Relative Binding Affinity): compared with progesterone (=100), human mPRα; for binding to hu-mPRα (in words): this study, Fig. 1, Table 1
T1 sequence (Q86WK9 1-346): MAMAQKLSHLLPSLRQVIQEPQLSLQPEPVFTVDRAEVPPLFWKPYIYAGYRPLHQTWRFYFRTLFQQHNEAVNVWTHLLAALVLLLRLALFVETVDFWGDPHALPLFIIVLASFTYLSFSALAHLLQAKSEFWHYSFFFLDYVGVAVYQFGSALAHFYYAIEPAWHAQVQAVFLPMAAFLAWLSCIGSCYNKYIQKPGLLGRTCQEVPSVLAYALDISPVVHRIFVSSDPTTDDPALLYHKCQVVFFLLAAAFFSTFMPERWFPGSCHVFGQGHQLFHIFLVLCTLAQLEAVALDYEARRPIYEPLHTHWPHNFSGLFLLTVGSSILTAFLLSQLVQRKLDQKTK

female rabbits = conditions: s.c.; cited from earlier work
human PR-B = molecular target: T2, human PR-B (Homo sapiens, UniProt P06401); experiment: nPR luciferase reporter assay; assay type: cell-based; conditions: for nPR antagonist activity: 20 and 100 nM in the presence of 5 nM progesterone
T2 sequence (P06401 1-933): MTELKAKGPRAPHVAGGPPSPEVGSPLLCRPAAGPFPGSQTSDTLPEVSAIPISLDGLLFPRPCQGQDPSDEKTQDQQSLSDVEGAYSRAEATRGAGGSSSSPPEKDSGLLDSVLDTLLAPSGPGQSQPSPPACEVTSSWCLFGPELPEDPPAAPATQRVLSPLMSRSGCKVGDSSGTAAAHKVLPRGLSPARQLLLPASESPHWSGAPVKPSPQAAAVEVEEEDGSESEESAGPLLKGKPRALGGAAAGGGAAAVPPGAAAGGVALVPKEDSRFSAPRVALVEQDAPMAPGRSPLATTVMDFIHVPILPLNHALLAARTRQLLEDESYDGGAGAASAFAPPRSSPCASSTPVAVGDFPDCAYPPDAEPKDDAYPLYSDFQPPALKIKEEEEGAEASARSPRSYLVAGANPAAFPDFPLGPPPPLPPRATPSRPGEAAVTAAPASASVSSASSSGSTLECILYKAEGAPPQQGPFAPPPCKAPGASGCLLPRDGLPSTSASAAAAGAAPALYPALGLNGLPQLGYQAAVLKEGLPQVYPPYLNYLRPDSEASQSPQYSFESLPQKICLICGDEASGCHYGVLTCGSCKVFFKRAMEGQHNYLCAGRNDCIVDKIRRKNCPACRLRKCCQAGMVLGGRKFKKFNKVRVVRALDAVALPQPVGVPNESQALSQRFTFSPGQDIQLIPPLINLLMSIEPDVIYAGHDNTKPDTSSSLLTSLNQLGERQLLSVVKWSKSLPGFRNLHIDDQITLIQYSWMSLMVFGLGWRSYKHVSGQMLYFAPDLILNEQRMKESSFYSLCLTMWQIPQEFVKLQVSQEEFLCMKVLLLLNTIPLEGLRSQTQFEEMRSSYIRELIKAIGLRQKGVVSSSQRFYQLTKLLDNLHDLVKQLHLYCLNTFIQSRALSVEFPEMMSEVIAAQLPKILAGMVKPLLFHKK
Outline: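 MCF-7 cells in phenol red-free DMEM were co-transfected with human PR-B vector (0.25 μg), MMTV-luciferase reporter (0.6 μg) and Renilla pRL-TK (0.5 μg). […] Cells grew overnight to 90% confluence. Dual-luciferase readings were taken, 10 s each. Firefly/Renilla ratio was reported, in triplicate.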

human nPR = molecular target: T3, human nPR (Homo sapiens, UniProt P06401); experiment: nPR steroid binding assay; conditions: that of progesterone
T3 sequence (P06401 679-933 limits assumed): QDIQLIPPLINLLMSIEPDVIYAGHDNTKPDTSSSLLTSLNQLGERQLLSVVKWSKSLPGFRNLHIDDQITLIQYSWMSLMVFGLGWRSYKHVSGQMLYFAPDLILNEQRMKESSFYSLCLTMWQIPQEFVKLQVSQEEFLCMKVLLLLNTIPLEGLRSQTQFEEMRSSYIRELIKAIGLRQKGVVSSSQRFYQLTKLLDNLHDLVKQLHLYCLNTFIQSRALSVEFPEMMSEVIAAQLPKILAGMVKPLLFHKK

hu-mPRα [2] = molecular target: T1, hu-mPRα; experiment: MAPK activation assay; assay type: cell-based; conditions: 100 nM, 10 min, mPRα-transfected MDA-MB-231 cells
Outline: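 Control and mPRα-transfected MDA-MB-231 cells were serum-starved 5–6 days, then treated 10 min with progestins (100 nM; 1–100 nM for concentration-response), with EGF as positive control. Lysis was in RIPA buffer plus protease inhibitors. Lysate (10 μg/lane, non-reducing) ran on duplicate SDS gels, was blotted, and was probed for total or phospho-p42/44 with rabbit monoclonals, then HRP anti-rabbit 1 h. Detection was by chemiluminescence on film. Runs were repeated 3–4 times, with statistics versus vehicle.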

RBA (Relative Binding Affinity) (hu-mPRα [1]) | binding to hu-mPRα (in words) (hu-mPRα [1]) | nPR antagonist activity (human PR-B) | relative binding affinity for nPR (human nPR) | MAPK activation (phosphorylation of ERK) (hu-mPRα [2]) | nPR agonist activity (human PR-B; PR-B and PRE-luciferase reporter in MCF-7 cells, 50 nM (19-CH2P4 also 1–50 nM)) | Compound | progestational activity in comparison with progesterone (female rabbits)
<1% | lost all affinity | – | – | – | – | CC[C@H]1CC[C@H]2[C@@H]3CCC4=CC(=O)CC[C@]4(C)[C@H]3CC[C@]12C(C)=O [13-Acetyl-18-norpregn-4-en-3-one] | 1/4
92.7% | relatively high affinity | weak antagonist activity | 2.3% | mPRα agonists | – | 19a-methylprogesterone [19a-Methylprogesterone (Org OD 13-0)] | –
49.9% | low binding affinities | – | – | – | – | CC(=O)[C@H]1CC[C@H]2[C@@H]3CCC4=CC(=O)CC[C@]4(C)[C@H]3CC[C@]12C(C)=O [13-Acetyl-18-norprogesterone] | 1/3

Compound | RBA (Relative Binding Affinity) (hu-mPRα [1]) | binding to hu-mPRα (in words) (hu-mPRα [1]) | nPR antagonist activity (human PR-B) | relative binding affinity for nPR (human nPR) | MAPK activation (phosphorylation of ERK) (hu-mPRα [2]) | nPR agonist activity (human PR-B; PR-B and PRE-luciferase reporter in MCF-7 cells, 50 nM (19-CH2P4 also 1–50 nM)) | progestational activity in comparison with progesterone (female rabbits)
C=C[C@]12CC[C@H]3[C@@H](CCC4=CC(=O)CC[C@@]43C)[C@@H]1CC[C@@H]2C(C)=O [13-ethenyl-18-norprogesterone] | 168.2% | affinities higher than that of progesterone | – | – | mPRα agonists | showed nPR agonist activity | –
C=C[C@]12CCC(=O)C=C1CC[C@H]1[C@@H]3CC[C@H](C(C)=O)[C@@]3(C)CC[C@@H]12 [10-ethenyl-19-norprogesterone] | 257.7% | affinities higher than that of progesterone | weak antagonist activity | 12.9% | mPRα agonists | – | –
